Reference: ChEMBL document CHEMBL4007422 (J Med Chem, 2017)
The source made the active and inactive calls. The calls are words filed in the database; no cut-off is given here.

Key:
[1] = system: Rattus norvegicus; test: Increase in acetylcholine level in Wistar rat ventral hippocampus at 1 mg/kg, sc after 4 hrs in presence of 1 mg/kg of donepezil administered sc by LC-MS/MS based microdialysis method relative to control; type: functional
[2] = system: Rattus norvegicus; test: Reversal of time-induced amnesia in Wistar rat at 1 to 3 mg/kg, sc administered 60 mins prior to testing measured for 3 mins by object recognition test; type: functional, organism-based
[3] = biological target: 5-hydroxytryptamine receptor 2A (Homo sapiens) (UniProt P28223); test: Displacement of [3H]-Ketanserine from recombinant human 5-HT2A receptor expressed in CHOK1 cell membranes after 60 mins by microbeta scintillation counting analysis
Sequence of 5-hydroxytryptamine receptor 2A (Homo sapiens) (P28223 whole entry): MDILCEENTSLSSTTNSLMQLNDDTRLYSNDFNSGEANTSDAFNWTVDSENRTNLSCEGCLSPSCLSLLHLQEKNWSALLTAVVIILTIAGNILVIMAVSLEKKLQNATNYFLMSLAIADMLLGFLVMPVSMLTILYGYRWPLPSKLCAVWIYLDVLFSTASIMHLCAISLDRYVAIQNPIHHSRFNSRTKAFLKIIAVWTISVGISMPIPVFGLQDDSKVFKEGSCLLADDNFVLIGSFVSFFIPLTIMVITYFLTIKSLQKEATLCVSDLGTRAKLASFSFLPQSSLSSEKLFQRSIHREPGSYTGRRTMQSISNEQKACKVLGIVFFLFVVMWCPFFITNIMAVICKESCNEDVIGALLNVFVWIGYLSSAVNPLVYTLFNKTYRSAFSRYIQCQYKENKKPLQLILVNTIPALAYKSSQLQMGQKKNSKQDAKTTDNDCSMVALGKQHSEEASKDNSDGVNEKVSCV

[4] = biological target: T1, 5-hydroxytryptamine receptor 1A (Homo sapiens) (UniProt P08908); test: Displacement of [3H]-8-OH-DPAT from recombinant human 5-HT1A receptor expressed in HEK293 EBNA cell membranes after 120 mins by microbeta scintillation counting analysis
T1 sequence (whole entry): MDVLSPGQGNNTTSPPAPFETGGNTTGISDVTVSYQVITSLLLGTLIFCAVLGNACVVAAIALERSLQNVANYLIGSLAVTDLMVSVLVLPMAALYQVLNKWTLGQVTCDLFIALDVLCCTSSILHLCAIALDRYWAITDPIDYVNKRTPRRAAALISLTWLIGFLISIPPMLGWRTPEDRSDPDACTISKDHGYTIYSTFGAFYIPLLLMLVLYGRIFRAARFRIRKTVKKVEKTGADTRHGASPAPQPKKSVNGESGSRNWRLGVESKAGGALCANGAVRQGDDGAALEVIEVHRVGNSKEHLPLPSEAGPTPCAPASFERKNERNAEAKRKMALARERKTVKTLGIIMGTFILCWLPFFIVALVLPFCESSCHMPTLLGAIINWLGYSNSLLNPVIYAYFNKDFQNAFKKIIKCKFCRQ

[5] = biological target: T2, 5-hydroxytryptamine receptor 2C (Homo sapiens) (UniProt P28335); test: Displacement of [3H]-Mesulergine from recombinant human 5-HT2C receptor expressed in HEK293 cell membranes after 180 mins by microbeta scintillation counting analysis
T2 sequence (whole entry): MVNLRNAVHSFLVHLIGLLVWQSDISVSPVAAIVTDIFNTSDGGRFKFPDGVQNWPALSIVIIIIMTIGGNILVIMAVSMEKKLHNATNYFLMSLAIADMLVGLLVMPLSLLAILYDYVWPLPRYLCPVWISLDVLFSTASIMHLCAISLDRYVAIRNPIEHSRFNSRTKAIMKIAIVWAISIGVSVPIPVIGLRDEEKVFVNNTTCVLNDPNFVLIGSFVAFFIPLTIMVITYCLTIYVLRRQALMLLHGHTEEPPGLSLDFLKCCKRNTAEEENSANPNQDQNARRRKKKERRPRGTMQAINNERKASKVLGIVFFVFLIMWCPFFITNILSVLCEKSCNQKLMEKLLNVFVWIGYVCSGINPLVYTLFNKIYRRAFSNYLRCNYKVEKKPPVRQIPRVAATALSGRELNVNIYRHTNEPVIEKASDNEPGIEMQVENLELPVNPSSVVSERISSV

[6] = biological target: 5-hydroxytryptamine receptor 4 (Homo sapiens) (UniProt Q13639); test: Displacement of [3H]-GR113808 from recombinant human 5-HT4B receptor expressed in Chem1 cell membranes after 120 mins by microbeta scintillation counting analysis
Sequence of 5-hydroxytryptamine receptor 4 (Homo sapiens) (Q13639 whole entry): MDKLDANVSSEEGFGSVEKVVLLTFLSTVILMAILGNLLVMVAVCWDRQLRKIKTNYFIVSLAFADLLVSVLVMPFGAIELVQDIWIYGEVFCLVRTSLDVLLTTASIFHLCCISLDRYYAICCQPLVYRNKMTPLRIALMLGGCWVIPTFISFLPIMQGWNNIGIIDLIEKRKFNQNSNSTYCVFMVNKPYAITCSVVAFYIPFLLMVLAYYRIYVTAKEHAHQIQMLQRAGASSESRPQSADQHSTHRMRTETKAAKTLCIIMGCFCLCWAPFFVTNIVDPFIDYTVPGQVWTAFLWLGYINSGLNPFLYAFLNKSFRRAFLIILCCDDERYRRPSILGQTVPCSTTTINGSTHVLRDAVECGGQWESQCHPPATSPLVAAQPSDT

[7] = biological target: 5-hydroxytryptamine receptor 7 (Rattus norvegicus) (UniProt P32305); test: Binding affinity to recombinant rat 5-HT7 receptor expressed in CHOK1 cells assessed as inhibition of 5-HT stimulated cAMP accumulation after 4 hrs by luciferase reporter gene assay; type: cell-based
Sequence of 5-hydroxytryptamine receptor 7 (Rattus norvegicus) (P32305 whole entry): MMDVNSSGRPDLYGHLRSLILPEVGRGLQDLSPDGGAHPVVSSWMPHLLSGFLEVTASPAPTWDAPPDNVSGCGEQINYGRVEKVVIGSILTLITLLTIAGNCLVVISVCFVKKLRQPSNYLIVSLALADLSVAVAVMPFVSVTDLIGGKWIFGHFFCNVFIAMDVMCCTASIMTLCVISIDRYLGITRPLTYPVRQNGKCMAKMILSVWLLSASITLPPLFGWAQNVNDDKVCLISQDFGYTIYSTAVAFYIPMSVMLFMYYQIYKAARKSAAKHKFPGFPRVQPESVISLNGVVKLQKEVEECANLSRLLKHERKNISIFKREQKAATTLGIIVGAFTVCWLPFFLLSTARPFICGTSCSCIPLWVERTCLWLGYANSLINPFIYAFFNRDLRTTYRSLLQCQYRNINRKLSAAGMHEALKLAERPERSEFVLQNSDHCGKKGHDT

[8] = biological target: Cytochrome P450 2D6 (Homo sapiens, UniProt P10635); test: Inhibition of CYP2D6 in human liver microsomes in presence of NADPH by LC-MS/MS analysis
Sequence of Cytochrome P450 2D6 (P10635 whole entry): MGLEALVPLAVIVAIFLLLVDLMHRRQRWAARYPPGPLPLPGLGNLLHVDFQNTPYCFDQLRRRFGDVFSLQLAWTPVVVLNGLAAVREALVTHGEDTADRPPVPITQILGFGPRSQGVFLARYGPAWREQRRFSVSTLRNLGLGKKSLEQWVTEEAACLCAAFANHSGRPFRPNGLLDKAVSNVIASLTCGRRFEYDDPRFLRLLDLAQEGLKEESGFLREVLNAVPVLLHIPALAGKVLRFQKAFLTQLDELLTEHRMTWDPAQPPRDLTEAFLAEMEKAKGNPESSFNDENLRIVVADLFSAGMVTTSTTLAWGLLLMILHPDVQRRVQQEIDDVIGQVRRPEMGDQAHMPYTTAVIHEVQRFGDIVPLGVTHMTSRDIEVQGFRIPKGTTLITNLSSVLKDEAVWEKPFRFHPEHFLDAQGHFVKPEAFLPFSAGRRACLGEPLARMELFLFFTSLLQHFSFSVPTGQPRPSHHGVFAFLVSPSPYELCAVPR

[9] = Cmax in Wistar rat at 10 mg/kg, po by LC-MS/MS analysis; type: ADME, organism-based; set-up: dose 10 mg/kg, route oral; conditions: in vivo
[10] = system: Rattus norvegicus; test: (§1) AUC (0 to t) in Wistar rat at 10 mg/kg, po by LC-MS/MS analysis; type: ADME, organism-based; conditions: in vivo
[11] = system: Rattus norvegicus; test: (§2) Oral bioavailability in Wistar rat at 10 mg/kg by LC-MS/MS analysis; type: ADME, organism-based; conditions: in vivo
[12] = Half life in Wistar rat at 10 mg/kg, iv by LC-MS/MS analysis; type: ADME, organism-based; conditions: in vivo
[13] = Apparent volume of distribution in Wistar rat at 10 mg/kg, iv by LC-MS/MS analysis; type: ADME, organism-based; conditions: in vivo, read-out: Vz
[14] = biological target: Cytochrome P450 3A4 (Homo sapiens, UniProt P08684)
Sequence of Cytochrome P450 3A4 (P08684 whole entry): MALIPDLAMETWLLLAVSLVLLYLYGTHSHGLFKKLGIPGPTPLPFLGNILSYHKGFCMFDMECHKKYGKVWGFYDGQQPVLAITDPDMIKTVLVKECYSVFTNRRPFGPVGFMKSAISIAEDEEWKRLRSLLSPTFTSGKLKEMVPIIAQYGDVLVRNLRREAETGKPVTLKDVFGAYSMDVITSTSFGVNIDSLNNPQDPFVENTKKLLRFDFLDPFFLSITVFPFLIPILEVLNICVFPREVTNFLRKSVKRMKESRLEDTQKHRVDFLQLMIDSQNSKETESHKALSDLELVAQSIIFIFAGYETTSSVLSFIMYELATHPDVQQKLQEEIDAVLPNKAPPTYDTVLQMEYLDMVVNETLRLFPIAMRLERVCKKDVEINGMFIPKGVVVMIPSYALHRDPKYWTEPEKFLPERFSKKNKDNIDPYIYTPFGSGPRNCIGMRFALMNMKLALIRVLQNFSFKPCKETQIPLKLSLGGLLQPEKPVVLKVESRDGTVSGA

[15] = as §1; type: ADME, organism-based; conditions: Wistar, in vivo
[16] = as §2; type: ADME, organism-based; conditions: Wistar, in vivo
[17] = Clearance in Wistar rat at 10 mg/kg, iv by LC-MS/MS analysis; type: ADME, organism-based; conditions: in vivo
[18] = Ratio of drug uptake in Wistar rat brain to plasma at 10 mg/kg, po by LC-MS/MS analysis; type: ADME, organism-based; conditions: read-out: BPR
[19] = system: Rattus norvegicus; test: Reversal of time-induced amnesia in Wistar rat at 10 mg/kg, po administered 60 mins prior to testing measured for 3 mins by object recognition test; type: functional, organism-based
In short: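 Time-induced object recognition task in rats. Oral dosing at 1, 3 and 10 mg/kg given 60 min before the test; vehicle water for injection 1 mL/kg p.o.; n = 7−12/group. Exploration of novel versus familiar object compared by paired t-test.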

[20] = biological target: T3, 5-hydroxytryptamine receptor 6 (Homo sapiens, UniProt P50406); test: Displacement of [3H]-LSD from recombinant human 5-HT6 receptor expressed in HEK293 cells after 60 mins; type: cell-based
T3 sequence (P50406 whole entry): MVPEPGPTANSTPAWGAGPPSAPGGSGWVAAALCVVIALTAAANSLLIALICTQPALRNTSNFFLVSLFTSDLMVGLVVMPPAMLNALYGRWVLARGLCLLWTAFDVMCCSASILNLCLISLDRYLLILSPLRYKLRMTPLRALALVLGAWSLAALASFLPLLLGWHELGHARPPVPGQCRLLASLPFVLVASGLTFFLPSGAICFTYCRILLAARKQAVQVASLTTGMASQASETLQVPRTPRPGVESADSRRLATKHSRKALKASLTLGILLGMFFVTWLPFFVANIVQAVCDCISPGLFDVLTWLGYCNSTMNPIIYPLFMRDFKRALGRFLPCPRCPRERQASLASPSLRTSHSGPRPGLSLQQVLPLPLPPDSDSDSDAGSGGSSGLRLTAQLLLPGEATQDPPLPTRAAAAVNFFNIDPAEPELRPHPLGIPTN

[21] = biological target: T3, 5-hydroxytryptamine receptor 6; test: Antagonist activity at recombinant human 5-HT6 receptor expressed in CHO cells assessed as inhibition of 5-HT stimulated cAMP accumulation after 4 hrs by luciferase reporter gene assay; type: functional, cell-based
In short: (§3)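 Stable CHO line expressing recombinant human 5-HT6 receptor with a pCRE-luciferase reporter, a nonradioactive cell-based format. Output is Kb (nM), the mean of duplicate experiments, with Imax (%) also reported.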

[22] = biological target: T3, 5-hydroxytryptamine receptor 6; test: Antagonist activity at recombinant human 5-HT6 receptor expressed in CHO cells assessed as inhibition of 5-HT stimulated cAMP accumulation after 4 hrs by luciferase reporter gene assay relative to control; type: functional, cell-based; in short: as §3

Compound	Activity [3]	Activity [4]	Activity [5]	Activity [6]	Activity [7]	IC50 [8]	Cmax [9]	half-life [12]	Vd [13]	IC50 [14]	AUC(0-t) [15]	bioavailability [16]	clearance [17]	Ki [20]	Kb [21]	Imax [22]	further results
CC12CC3CC(C)(C1)CC(N)(C3)C2 [MEMANTINE]																	Activity [1]: 1203%
CN(C)CCCOc1ccc2[nH]nc(S(=O)(=O)c3cccc4ccccc34)c2c1																	Activity [2]: Active
CN1CCN(Cc2cn(S(=O)(=O)c3ccccc3)c3ccccc23)CC1.Cl.Cl	Active	inactive	inactive	inactive	inactive	> 10000 nM	1220 ng/mL	0.89 h	1.2 L/kg	> 10000 nM	2220 ng·h/mL	21.4%	14.9 mL/min/kg				Kp [18]: 0.82; Activity [19]: Active

The next lines start with results.

Activity [3]	Activity [4]	Activity [5]	Activity [6]	Activity [7]	IC50 [8]	Cmax [9]	half-life [12]	Vd [13]	IC50 [14]	AUC(0-t) [15]	bioavailability [16]	clearance [17]	Ki [20]	Kb [21]	Imax [22]	Compound	further results
Active	inactive	inactive	inactive	inactive	1900 nM	22 ng/mL	5.7 h	49.5 L/kg	2200 nM							COc1ccc2c(c1)c(CN1CCCN(C)CC1)cn2S(=O)(=O)c1ccc(C(C)C)cc1.Cl.Cl	AUCt [10]: 157 ng·h/mL; F [11]: 4%
Active	inactive	inactive	inactive	inactive		125 ng/mL	1.5 h	6.3 L/kg		221 ng·h/mL	17.5%	75 mL/min/kg	8.76 nM	12.3 nM	98%	CN1CCN(Cc2cn(S(=O)(=O)c3ccc(F)cc3)c3ccccc23)CC1	
Active	inactive	inactive	inactive	inactive	7700 nM	1900 ng/mL	1.93 h	3.2 L/kg	1400 nM	7740 ng·h/mL	91.4%	19.5 mL/min/kg	4 nM	14 nM	99%	CC(C)c1ccc(S(=O)(=O)n2cc(CN3CCN(C)CC3)c3cc(F)ccc32)cc1.Cl.Cl	Kp [18]: 0.95; Activity [19]: Active
Active	inactive	inactive	inactive	inactive	9700 nM	45.6 ng/mL	2.12 h	6.1 L/kg		138 ng·h/mL	10.7%	65 mL/min/kg	11.6 nM	9.8 nM	98%	COc1cccc2c1c(CN1CCN(C)CC1)cn2S(=O)(=O)c1ccc(C(C)C)cc1.Cl.Cl	
